Molecular target: T1, DMT1 (SLC11A2) (Homo sapiens, UniProt P49281)
T1 sequence (P49281 1-568): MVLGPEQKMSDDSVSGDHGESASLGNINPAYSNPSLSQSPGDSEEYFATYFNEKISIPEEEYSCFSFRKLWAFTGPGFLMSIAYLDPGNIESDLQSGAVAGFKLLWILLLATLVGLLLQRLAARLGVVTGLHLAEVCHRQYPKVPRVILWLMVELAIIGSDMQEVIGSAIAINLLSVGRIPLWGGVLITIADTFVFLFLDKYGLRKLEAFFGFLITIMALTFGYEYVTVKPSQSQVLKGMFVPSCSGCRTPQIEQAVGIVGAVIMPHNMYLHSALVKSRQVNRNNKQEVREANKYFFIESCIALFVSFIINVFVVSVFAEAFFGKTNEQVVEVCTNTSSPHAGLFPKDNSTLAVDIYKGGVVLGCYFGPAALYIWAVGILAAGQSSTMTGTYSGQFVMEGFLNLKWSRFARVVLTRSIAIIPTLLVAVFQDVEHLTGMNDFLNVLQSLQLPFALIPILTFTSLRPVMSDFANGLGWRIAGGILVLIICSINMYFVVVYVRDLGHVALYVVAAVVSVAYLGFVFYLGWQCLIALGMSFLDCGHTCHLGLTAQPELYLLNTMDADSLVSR
Assay: Radioactive 55Fe uptake assay in HEK293 cells stably overexpressing DMT1
Assay type: cell-based
Summary of the method: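 HEK293 cells stably expressing human DMT1 (pIRES2 DsRed-Express2, geneticin 500 μg/mL) were seeded at 50,000 cells/well for 24 h. Cells were preincubated 5 min in uptake buffer, pH 5.5, with a range of test compound. ⁵⁵Fe²⁺ (1 μM) with ascorbate and unlabelled Fe²⁺ was then added for 15 min at room temperature. After ice-cold washes, uptake was read by scintillation counting as % of DMSO control. IC50 came from a 4-parameter logistic fit (two experiments in triplicate), and LE was derived from IC50.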

IC50: 525 ± 65 µM
ligand efficiency LE (from DMT1 IC50): 0.35 kcal^.mol^−1
Compound: CC1CCc2sc(C(=O)O)cc2C1 (centres unmarked) [compound 2]
